Experimental data from ChEMBL document CHEMBL4308887, “Synthesis and biological evaluation of clovamide analogues with catechol functionality as potent Parkinson's disease agents in vitro and in vivo” (Bioorg Med Chem Lett, 2019).

How the values were obtained:
Mus musculus = test: Anti-parkinson's activity in MPTP-induced C57Bl/6 mouse model of Parkinson's disease assessed as increase in SOD activity in striatum administered intragastrically pretreated for 10 days followed by MPTP challenge measured 10 days post MPTP addition by xanthine oxidase method; format: functional, organism-based
In short: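 Striatum and SNpc from MPTP-treated mice dosed orally with 1 at 10 or 20 mg/kg. MDA level and SOD activity measured. Mean ± S.D., n = 6 mice/group.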

[1] = Activation of PI3K/Akt/mTOR signaling in human SH-SY5Y cells assessed as up regulation of H2O2-induced HO-1 expression at 10 uM preincubated for 6 hrs followed by H2O2 addition and after 24 hrs by Western blot analysis (reference value: 181.53 +/- 24.67%); format: cell-based
In short: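 SH-SY5Y cells pretreated 6 h with 1 (1 or 10 μM), then exposed to 600 μM H₂O₂ for 24 h. HO-1 measured by western blot with densitometry and expressed as % of control. Mean ± S.E.M., three independent experiments.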

SH-SY5Y = test: Protection against H2O2-induced mitochondrial dysfunction in human SH-SY5Y cells assessed as mitochondrial membrane potential at 1 uM preincubated for 6 hrs followed by H2O2 addition and measured after 24 hrs by Rh123 staining based flow cytometry (reference value: 26.31 +/- 3.32%); format: functional
In short: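 ΔΨm examined by inverted fluorescence microscopy and flow cytometry after pretreatment (1, 10 μM) and 600 μM H₂O₂. Reported as % of control. Mean ± S.E.M., three independent experiments.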

COC(=O)[C@H](Cc1ccccc1)NC(=O)/C=C/c1ccc(O)c(O)c1 [N-CAFFEOYL-PHENYLALANINE METHYL ESTER]
Activity (Mus musculus): Dose-dependent effect
Activity [1]: 325%
Activity (SH-SY5Y): 79.4%
